Experimental data from ChEMBL document CHEMBL1909561, “Stable and orally bio-available pro-drugs of CPS11” (Bioorg Med Chem Lett, 2011).
Active and inactive are the calls of the source. The calls are words filed in the database; no cut-off is given here.

Legend:
[1] = Aqueous solubility of the compound after 8 hrs by UV spectroscopy; assay type: physicochemical
[2] = system: Mus musculus; assay: Toxicity in mouse assessed as mouse survival at 65 mg/kg, ip for 5 days co-administered with taxol at 5 mg/kg, iv on day 7 post challenge; assay type: organism-based; details: in vivo, 120 h
Summary of the method: (§1)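 Mice bearing MX-1 human breast tumour fragments (1–2 mm³, implanted subcutaneously in the right flank), five per group. Treatment began on day 7 after inoculation, at a tumour size of about 200 mm³. Groups received vehicle, test compound at 65 mg/kg once daily for five consecutive days, or the same schedule plus Taxol 5 mg/kg iv once on day 7. Survival and body weight loss were monitored.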

[3] = Stability of the compound assessed as purity after 2 months by HPLC method (reference value: 98.9%); assay type: physicochemical; details: 1461 h
[4] = system: Mus musculus; assay: Toxicity in mouse assessed as body weight loss at 65 mg/kg, ip for 5 days co-administered with taxol at 5 mg/kg, iv on day 7 post challenge; assay type: organism-based; details: in vivo, 120 h; summary of the method: as §1
[5] = Stability of the compound in aqueous solution after 8 hrs; assay type: physicochemical; details: buffer
Summary of the method: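 Stability followed in aqueous solution over 8 h.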

[6] = system: Rattus norvegicus; assay: Prodrug activation in IV dosed rat assessed as formation of CPS11; assay type: organism-based; details: in vivo
[7] = Bioavailability in intragastrically administered rat; assay type: ADME, organism-based; details: in vivo, po
Summary of the method: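 Single intragastric dose given to rats; oral bioavailability determined.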

[8] = Stability of the compound assessed as purity after 2 months by HPLC method (reference value: 99.3%); assay type: physicochemical; details: 1461 h
[9] = system: ECV-304; assay: (§2) Antiproliferative activity against human ECV304 cells assessed as growth inhibition after 72 hrs by MTT assay; assay type: cell-based; details: for IC50: Homo sapiens, ECV-304, 72 h; for growth inhibition (GI): human, ecv-304, 72 h
Summary of the method: (§3)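 ECV-304 grown in RPMI 1640 with 10% bovine serum, seeded 6000 cells/well and left to attach overnight at 37 °C, 5% CO₂. Medium then replaced by fresh medium with 1% FBS plus test agent or DMSO vehicle for 72 h. MTT added for a further 4 h, absorbance read at 535 nm. Duplicate wells, three independent repeats.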

[10] = system: HUVEC; assay: Antiproliferative activity against human HUVEC at 195 uM after 24 hrs; assay type: cell-based
Summary of the method: (§4)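 HUVECs in M199 with 20% bovine serum and 20 ng/mL bFGF, seeded at 20,000 cells/well onto Matrigel that had gelled 30 min at 37 °C, left to attach overnight. Medium changed to one containing test agent or vehicle (0.5% DMSO) and cultured 24 h at 37 °C, 5% CO₂. Each well photographed and counted.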

[11] = system: MX1; assay: Antitumor activity against human MX1 cells implanted subcutaneously in mouse at 5 mg/kg, iv administered on day 7 post challenge; assay type: functional
Summary of the method: (§5)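 Mice implanted subcutaneously in the right flank with 1–2 mm³ MX-1 tumor fragments. Dosing began on day 7, at about 200 mm³ tumor size. Five mice per group: vehicle; 65 mg/kg once daily for five consecutive days; or that regimen plus Taxol 5 mg/kg iv once on day 7. Read-outs were tumor growth inhibition rate, survival and body weight.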

[12] = system: HUVEC; assay: Antiproliferative activity against human HUVEC assessed as tube formation at 195 uM after 24 hrs; assay type: cell-based; summary of the method: as §4
[13] = as §2; assay type: cell-based, ECV-304; details: human, ECV304 cells; read-out: GI; summary of the method: as §3
[14] = Toxicity in ip dosed nude mouse administered for 2 weeks; assay type: organism-based; details: in vivo
[15] = Stability of the compound after 1 month by HPLC method (reference value: 91.6%); assay type: physicochemical; details: read-out: Stability
[16] = Antitumor activity against human Lung cancer cells in metastasis model; assay type: functional, Cancer cell lines
[17] = system: PC-3; assay: Antitumor activity against human PC3 cells in xenograft model; assay type: functional
[18] = system: MX1; assay: Potentiation of taxol-induced antitumor activity against human MX1 cells xenografted in mouse at 65 mg/kg, ip for 5 days co-administered with taxol at 5 mg/kg, iv on day 7 post challenge; assay type: functional, organism-based; summary of the method: as §5
[19] = system: MX1; assay: Antitumor activity against human MX1 cells xenografted in mouse at 65 mg/kg, ip for 5 days; assay type: functional, organism-based; parameters: dose 65 mg/kg; summary of the method: as §5

O=C(OCN1C(=O)CCC(N2C(=O)c3ccccc3C2=O)C1=O)c1cccnc1.O=S(=O)(O)c1ccccc1 (stereo not drawn)
solubility at 8 h [1]: 840 µg/mL
Activity [2]: Non-toxic
Stability [3]: Stable
Activity [4]: Non-toxic
Stability [5]: Stable
Activity [6]: Active
bioavailability [7]: 60.7%

Cl.O=C(OCN1C(=O)CCC(N2C(=O)c3ccccc3C2=O)C1=O)c1cccnc1 (stereo not drawn)
solubility at 8 h [1]: 1480 µg/mL
Stability [8]: Stable
Stability [5]: Stable

O=C(OCN1C(=O)CCC(N2C(=O)c3ccccc3C2=O)C1=O)c1ccncc1 (stereo not drawn)
IC50 [9]: 180 nM
growth inhibition (GI) [9]: Dose-dependent effect
Activity [10]: 88%

CC(=O)O[C@H]1C(=O)[C@@]2(C)[C@H]([C@H](OC(=O)c3ccccc3)[C@]3(O)C[C@H](OC(=O)[C@H](O)[C@@H](NC(=O)c4ccccc4)c4ccccc4)C(C)=C1C3(C)C)[C@]1(OC(C)=O)CO[C@@H]1C[C@@H]2O [PACLITAXEL]
Activity [11]: 33.1%

O=C(OCN1C(=O)CCC(N2C(=O)c3ccccc3C2=O)C1=O)c1cccnc1 (stereo not drawn) [listing 1 of 2 here]
IC50 [9]: 120 nM
growth inhibition (GI) [9]: Dose-dependent effect
Activity [10]: 88%

O=C(OCN1C(=O)CCC(N2C(=O)c3ccccc3C2=O)C1=O)c1ccccn1 (stereo not drawn)
IC50 [9]: 100 nM
growth inhibition (GI) [9]: Dose-dependent effect
Activity [10]: 88%

O=C1CCC(N2C(=O)c3ccccc3C2=O)C(=O)N1 (stereo not drawn) [THALIDOMIDE]
Activity [12]: 53%
inhibition at 72 h [13]: 40%

O=C1CCC(N2C(=O)c3ccccc3C2=O)C(=O)N1CO (stereo not drawn)
MTD at 336 h [14]: 100 mg/kg
remaining at 730.5 h [15]: 58.9%
inhibition (INH) [16]: 87%
inhibition (INH) [17]: 90%

O=C(OCN1C(=O)CCC(N2C(=O)c3ccccc3C2=O)C1=O)c1cccnc1 (stereo not drawn) [listing 2 of 2 here]
Activity [18]: Active
Activity [19]: inactive
